Screens as filed in PubChem.
In the library only some 4% were active in any assay of this set; here they are far more common.
TAAR1 antagonist: human TAAR1 antagonism; inhibition, % at 3 µM; hit rate 1.5% among 360,000; CHO RD-HGA16 TAAR1, Fluo-8 calcium fluorescence, antagonist; AID 624466;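 active means inhibition above a per-plate cutoff, the mean inhibition of test compounds on that plate plus 3 SD, cut at about 49% in these data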
Target sequence (Q96RJ0 whole entry, looked up): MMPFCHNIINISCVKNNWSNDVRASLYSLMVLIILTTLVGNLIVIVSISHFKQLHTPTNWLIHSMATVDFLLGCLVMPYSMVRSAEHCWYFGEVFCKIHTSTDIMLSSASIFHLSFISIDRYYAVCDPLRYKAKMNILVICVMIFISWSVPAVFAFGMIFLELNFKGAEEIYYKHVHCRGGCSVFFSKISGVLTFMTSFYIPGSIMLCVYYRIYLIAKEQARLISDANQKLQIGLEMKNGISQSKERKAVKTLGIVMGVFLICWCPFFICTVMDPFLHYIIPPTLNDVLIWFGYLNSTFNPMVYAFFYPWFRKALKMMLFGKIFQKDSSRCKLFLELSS
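Test system – hTAAR1-expressing CHO RD-HGA16 cells, Gα16-coupled · Reagent – β-PEA at EC80 concentration, post-compound challenge · Compound dosing – 3 µM, single point · Timing – 140 s kinetic read after compound, 140 s after agonist · Detection – Fluo-8 intracellular calcium dye fluorescence, real-time kinetic reads · Control set – DMSO and EC80 PEA controls · Repeats – n of 1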
MPTP block: blocks calcium-induced mitochondrial swelling. inhibition, % at 10 µM. hit rate 1.4% among 360,000. isolated mouse mitochondria, Ca2+ swelling absorbance, 30 min. AID 602449;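 active means inhibition of 50% or more, scaled per plate between neutral and stimulator controls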
DAGLB inh: diacylglycerol lipase beta (human) inhibition; Q8NCG7; HEK293T DAGLB membrane lysate, EnzChek fluorogenic substrate; inhibition, % at 5.17 µM; hit rate 0.059% among 340,000; AID 504411; in the data active means inhibition above about 34%
TAAR1 agonist: human TAAR1 agonism; hit rate 0.99% among 360,000; activation, % at 3 µM; CHO RD-HGA16 TAAR1, Fluo-8 calcium fluorescence; vehicle wells 0%, saturating PEA agonist 100%;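 active means activation above the mean activation of all test compounds in the run plus 3 SD, cut at about 38% in these data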
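test system = CHO RD-HGA16 cells carrying human TAAR1 plus Gα16 | schedule = 17-24 h seeding, 75 min 37 °C dye, 30 min RT | compound dosing = 3 µM single concentration | control set = DMSO and PEA EC100 | replicates = n 1 | signal = Fluo-8 fluorescence, 5 s baseline then 140 s kinetic read | measure = percent activation vs PEA EC100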
GPR7 antagonist: antagonists of human GPR7 (neuropeptides B/W receptor 1). GPR7-expressing cells, fluorescence antagonist assay. inhibition, % at 4.4 µM. hit rate 1.1% among 290,000. AID 1861; in the data active means inhibition above about 16%, passing the limit was not always enough;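 further: cells stimulated with the agonist NPW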
Target sequence (P48145 whole entry, looked up): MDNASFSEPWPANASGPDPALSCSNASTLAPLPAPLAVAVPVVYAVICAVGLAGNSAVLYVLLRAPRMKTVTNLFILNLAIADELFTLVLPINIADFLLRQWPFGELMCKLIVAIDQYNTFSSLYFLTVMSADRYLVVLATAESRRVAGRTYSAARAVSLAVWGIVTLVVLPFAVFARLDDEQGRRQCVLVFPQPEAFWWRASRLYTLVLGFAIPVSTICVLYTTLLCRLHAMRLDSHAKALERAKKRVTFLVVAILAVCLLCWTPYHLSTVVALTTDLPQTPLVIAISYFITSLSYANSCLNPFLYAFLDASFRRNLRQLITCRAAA
nonsel antag count: nonselective antagonist in TAAR1 antagonist counter-screen. shares compounds with TAAR1 antagonist. counterscreen cell line, calcium fluorescence, antagonist mode. inhibition, % at 3 µM. hit rate 77% among 2,400; in the data active means inhibition above about 22%;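 further: CHO-Ga16 host cells stimulated with ATP at an EC80 level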
TAAR1 antag conf: human TAAR1 antagonism, confirmed; shares compounds with TAAR1 antagonist; TAAR1-expressing cells, fluorescence antagonist read-out; inhibition, % at 3 µM; hit rate 40% among 2,400; AID 651785; in the data active means inhibition above about 49%;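 further: CHO-Ga16 host cells challenged with agonist PEA near its EC80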
Ga16 nonsel ag: nonselective Ga16 agonism, counter-screen | hit rate 18% among 2,400 | AID 651953 | activation, % at 3 µM | shares compounds with TAAR1 antagonist | Ga16-expressing cells, calcium fluorescence, agonist counterscreen; in the data active means activation above about 12%
TAAR1 ag count: TAAR1 agonism, antagonist counter-screen; shares compounds with TAAR1 antagonist; hTAAR1 cell line, fluorescence activation, agonist mode; activation, % at 3 µM; hit rate 2% among 2,400; AID 651955; in the data active means activation above about 37%;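 further: CHO cells stably expressing TAAR1 with calcium dye readout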
Each line names hits and unclear results; the compound was inactive in the other large screens (follow-up assays come after a bar, where shown).

Cc1ccccc1NS(=O)(=O)c1ccc(C(=O)N2CCN(c3ccccc3O)CC2)cc1	TAAR1 antagonist 75.4 | nonsel antag count 28.1 | TAAR1 antag conf inactive | Ga16 nonsel ag 11.9 | TAAR1 ag count inactive
Cc1cc(=O)oc2c3c(cc(OCC(=O)NCc4ccccc4)c12)OC(C)(C)CC3	TAAR1 antagonist 68 | nonsel antag count 24 | TAAR1 antag conf inactive | Ga16 nonsel ag inactive | TAAR1 ag count inactive
COc1cc(C(=O)Nc2cccc(-c3nnc(-c4ccco4)o3)c2)ccc1OC(C)=O	TAAR1 antagonist 64 | nonsel antag count 26 | TAAR1 antag conf inactive | Ga16 nonsel ag inactive | TAAR1 ag count inactive
COc1cc(/C=N/NC(=O)CSc2cc(C)c(Br)cc2C)ccc1O	TAAR1 antagonist 66 | nonsel antag count 38 | TAAR1 antag conf 59 | Ga16 nonsel ag 13 | TAAR1 ag count inactive
O=C(O)c1ccc(N/N=C/c2ccc(OC(=O)c3cccc(Cl)c3)cc2)cc1	TAAR1 antagonist 84.1 | nonsel antag count 47.8 | TAAR1 antag conf 60.3 | Ga16 nonsel ag inactive | TAAR1 ag count inactive
O=C(O)Cn1c(=O)c2c3c(sc2n(Cc2ccccc2F)c1=O)CCCC3	TAAR1 antagonist 56 | nonsel antag count inactive | TAAR1 antag conf inactive | Ga16 nonsel ag inactive | TAAR1 ag count inactive
CC(=O)NC(=S)Nc1ccc(NC(=S)NC(=O)c2cccs2)cc1	none
O=C(NCc1ccc(Cl)cc1)c1cccnc1	none
NS(=O)(=O)c1ccc(CNC(=O)c2cc(-c3ccccc3)nc3ccccc23)cc1	TAAR1 antagonist 64.8 | nonsel antag count 32.4 | TAAR1 antag conf inactive | Ga16 nonsel ag inactive | TAAR1 ag count inactive
CCOc1ccc(CCNC(=O)CN2C(=O)c3cccnc3Oc3ccc(C)cc32)cc1OCC	none
O=C(/C=C/c1ccccc1)Nc1ccc(N2CCCCC2)cc1	TAAR1 antagonist 69 | nonsel antag count 30 | TAAR1 antag conf 65 | Ga16 nonsel ag 28 | TAAR1 ag count 61
O=C(O)CCC(=O)Nc1cccc(-c2nnc(-c3ccccc3)o2)c1	none
COc1ccc(NC2=C(Cl)C(=O)N(CCc3ccccc3)C2=O)cc1	none
CC(C)(C)NC(=O)c1cccc(NC(=O)c2ccc3c(c2)C(=O)N(C(C)(C)C)C3=O)c1	TAAR1 antagonist 85 | nonsel antag count 38 | TAAR1 antag conf 65 | Ga16 nonsel ag 13 | TAAR1 ag count inactive
COc1cccc(CNC(=O)[C@H]2CCCN2C(=O)[C@H]2CCCN2C(=O)c2ccc(F)c(F)c2)c1	none (no result: MPTP block, DAGLB inh, GPR7 antagonist)
CC(C)(C)OC(=O)CNC(=O)c1[nH]cnc1C(=O)NCC(=O)OCc1ccccc1	TAAR1 antagonist 70 | nonsel antag count 31 | TAAR1 antag conf 56 | Ga16 nonsel ag inactive | TAAR1 ag count inactive
CC1(C(=O)Nc2ccc3c(c2)OCCO3)CSCC(=O)N1C1CC1 (centres undefined)	none (no result: DAGLB inh, GPR7 antagonist)
Cc1cccc(C(=O)Oc2ccc(/C=N/NC(=O)c3ccc(O)cc3)cc2)c1	TAAR1 antagonist 73.0 | nonsel antag count 36.9 | TAAR1 antag conf 54.3 | Ga16 nonsel ag inactive | TAAR1 ag count inactive
CCC(=O)N(Cc1ccco1)c1nc(-c2ccc(OC)cc2)cs1	none
Cc1c(Cl)cnc(NC(=O)COC(=O)c2ccncc2)c1Cl	TAAR1 antagonist 101 (no result: GPR7 antagonist) | nonsel antag count inactive | TAAR1 antag conf inactive | Ga16 nonsel ag inactive | TAAR1 ag count inactive
O=C(NCCOc1ccc(F)cc1)c1ccccc1SCc1ccccc1	TAAR1 antagonist 60 | nonsel antag count 30 | TAAR1 antag conf 53 | Ga16 nonsel ag inactive | TAAR1 ag count inactive
COCCN1Cc2cccc(C(=O)Nc3ccc(-c4nc5ccccc5[nH]4)cc3)c2C1=O	none
O=C(CCN1CCOCC1)c1ccc2c(c1)OCCO2	none
COc1cccc(N2C(=O)C3ON(c4ccccc4)C(c4cccs4)C3C2=O)c1 (centres undefined)	TAAR1 antagonist 54 | nonsel antag count 24 | TAAR1 antag conf inactive | Ga16 nonsel ag inactive | TAAR1 ag count inactive
CC(=O)c1ccc(NC(=O)COc2ccccc2C(=O)Nc2ccccc2)cc1	TAAR1 antagonist 73.3 | nonsel antag count 45.0 | TAAR1 antag conf 67.1 | Ga16 nonsel ag 14.6 | TAAR1 ag count inactive
COc1ccccc1NC(=O)C12CC3CC(C1)CC(c1ccc(C)cc1)(C3)C2	none
O=C(Nc1ccc(-c2nnc(-c3ccco3)o2)cc1)C(c1ccccc1)c1ccccc1	TAAR1 antagonist 74 | nonsel antag count 32 | TAAR1 antag conf inactive | Ga16 nonsel ag inactive | TAAR1 ag count inactive
C[C@@H]1CCCCO[C@H](CN(C)S(=O)(=O)c2cn(C)cn2)[C@@H](C)CN([C@H](C)CO)C(=O)c2cc(NC(=O)c3ccncc3)ccc2O1	none (no result: GPR7 antagonist)
C#CCOc1ccccc1/C=N/NC(=O)c1ccccc1OCc1ccccc1	TAAR1 antagonist 55.9 | nonsel antag count inactive | TAAR1 antag conf inactive | Ga16 nonsel ag inactive | TAAR1 ag count inactive
O=C(Nc1ccc(F)c(Cl)c1)NC1CC1	TAAR1 antagonist 105 | nonsel antag count inactive | TAAR1 antag conf inactive | Ga16 nonsel ag inactive | TAAR1 ag count inactive
CC1CCCCC1NC(=O)c1ccc(S(=O)(=O)N2CCCC2)cc1 (centres undefined)	none
CCOC(=O)[C@]12CCC=C1N(Cc1cccc3ccccc13)C(=O)[C@H](CC(=O)NCCCN1CCCC1=O)C2	none (no result: DAGLB inh, GPR7 antagonist)
Cn1c(C(=O)Nc2ccc3c(c2)OCCO3)cc2c(=O)n(C)c3ccccc3c21	TAAR1 antagonist 52 | nonsel antag count inactive | TAAR1 antag conf inactive | Ga16 nonsel ag inactive | TAAR1 ag count inactive
CC(C)(C)NC(=O)C1c2ccccc2OCC(=O)N1Cc1ccco1 (centres undefined)	none (no result: DAGLB inh, GPR7 antagonist)
CCc1nc(SCC(=O)NCCc2ccccc2)n[nH]1	TAAR1 antagonist 74.9 | nonsel antag count inactive | TAAR1 antag conf 70.3 | Ga16 nonsel ag inactive | TAAR1 ag count 49.2
COc1cccc(NC(=O)CSC2=NN3CCCC(=O)N=C3S2)c1	TAAR1 antagonist 104 | nonsel antag count inactive | TAAR1 antag conf inactive | Ga16 nonsel ag inactive | TAAR1 ag count inactive
C[C@@H]1ON(C)[C@H]2C[C@H]3c4cc(N5CCCCC5)ccc4CCN3C[C@@H]12	none (no result: MPTP block, DAGLB inh, GPR7 antagonist)
COc1ccc(SCC(=O)c2cc(C)c(OC(=S)N(C)C)c(C)c2)cc1	TAAR1 antagonist 74 | nonsel antag count 31 | TAAR1 antag conf inactive | Ga16 nonsel ag inactive | TAAR1 ag count inactive
